Measured values reported in ChEMBL document CHEMBL5104177, “Discovery and Crystallographic Studies of Trisubstituted Piperazine Derivatives as Non-Covalent SARS-CoV-2 Main Protease Inhibitors with High Target Specificity and Low Toxicity” (J Med Chem, 2022).
≈ marks a conversion by molar mass, not a printed value.

Legend:
[1] = biological target: Replicase polyprotein 1ab (Severe acute respiratory syndrome coronavirus 2, UniProt P0DTD1); experiment: Inhibition of SARS-CoV-2 main protease using MCA-AVLQSGFR-Lys(Dnp)-Lys-NH2 as fluorescent substrate preincubated for 10 mins followed by substrate addition and measured every 10 sec for 10 mins by FRET assay
Cathepsin F = biological target: T1, Cathepsin F (Homo sapiens, UniProt Q9UBX1); experiment: Inhibition of human Cathepsin F using Z-Phe-Arg-AMC as fluorogenic substrate incubated for 60 mins by FRET assay
T1 sequence (Q9UBX1 whole entry): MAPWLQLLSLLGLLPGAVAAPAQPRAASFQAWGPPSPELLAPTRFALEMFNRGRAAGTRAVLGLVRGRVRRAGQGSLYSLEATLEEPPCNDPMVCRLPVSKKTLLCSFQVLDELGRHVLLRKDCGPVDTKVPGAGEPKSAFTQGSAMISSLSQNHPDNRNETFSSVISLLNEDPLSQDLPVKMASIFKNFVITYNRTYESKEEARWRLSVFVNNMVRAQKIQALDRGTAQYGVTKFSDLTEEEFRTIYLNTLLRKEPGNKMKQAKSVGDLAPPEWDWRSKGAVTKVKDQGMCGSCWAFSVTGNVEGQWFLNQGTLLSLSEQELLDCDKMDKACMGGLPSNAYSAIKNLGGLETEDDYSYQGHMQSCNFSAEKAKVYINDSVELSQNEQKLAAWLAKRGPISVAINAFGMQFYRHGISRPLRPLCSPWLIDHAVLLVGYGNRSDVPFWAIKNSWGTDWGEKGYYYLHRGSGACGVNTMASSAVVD

SARS-CoV-2 [2] = experiment: Antiviral activity against SARS-CoV-2 infected in Vero E6 cells assessed as inhibition of viral replication incubated for 25 to 26 hrs by EliSpot reader based analysis; format: functional, organism-based; conditions: Severe acute respiratory syndrome coronavirus 2, Vero C1008
Summary of the method: (§1)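 Antiviral assay in SARS-CoV-2-infected Vero E6 cells, with remdesivir and GC-376 as positive controls, n = 3 biological replicates, SD reported. The potency index is EC50(remdesivir)/EC50(test compound), both measured in this assay.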

[3] = Inhibition of SARS-CoV-1 main protease; parameters: species or system Severe acute respiratory syndrome-related coronavirus
Summary of the method: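 SARS-CoV-1 Mpro inhibition tested in addition to SARS-CoV-2 Mpro. Values are mean ± SD of three independent experiments.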

Caspase-3 = biological target: T2, Caspase-3 (Homo sapiens, UniProt P42574); experiment: Inhibition of human caspase-3 using Ac-Asp-Glu-Val-Asp-pNA as substrate incubated for 60 mins by FRET assay
T2 sequence (P42574 whole entry): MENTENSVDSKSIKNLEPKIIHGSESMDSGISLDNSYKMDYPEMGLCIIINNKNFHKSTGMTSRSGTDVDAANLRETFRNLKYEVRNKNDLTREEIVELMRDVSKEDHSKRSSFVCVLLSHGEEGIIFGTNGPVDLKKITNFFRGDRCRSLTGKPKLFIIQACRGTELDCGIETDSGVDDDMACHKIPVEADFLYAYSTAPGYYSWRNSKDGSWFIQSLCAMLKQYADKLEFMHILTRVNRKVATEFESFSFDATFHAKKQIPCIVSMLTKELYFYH

Procathepsin L = Procathepsin L (Homo sapiens, UniProt P07711); experiment: Inhibition of human Cathepsin L using Z-Leu-Arg-AMC as fluorogenic substrate incubated for 60 mins by FRET assay
Cathepsin K = biological target: T3, Cathepsin K (Homo sapiens, UniProt P43235); experiment: Inhibition of human Cathepsin K using Ac-LR-AMC as fluorogenic substrate incubated for 60 mins by FRET assay
T3 sequence (P43235 whole entry): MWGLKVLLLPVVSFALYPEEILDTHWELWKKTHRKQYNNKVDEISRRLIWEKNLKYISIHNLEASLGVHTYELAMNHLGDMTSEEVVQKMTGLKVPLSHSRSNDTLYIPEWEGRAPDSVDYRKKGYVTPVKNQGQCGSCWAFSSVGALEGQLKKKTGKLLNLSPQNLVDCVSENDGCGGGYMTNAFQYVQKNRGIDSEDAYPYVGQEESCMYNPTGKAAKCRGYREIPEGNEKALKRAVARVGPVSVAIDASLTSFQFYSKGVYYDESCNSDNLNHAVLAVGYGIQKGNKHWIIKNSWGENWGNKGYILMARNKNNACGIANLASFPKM

Cathepsin B = Cathepsin B (Homo sapiens, UniProt P07858); experiment: Inhibition of human Cathepsin B using Z-Leu-Arg-AMC as fluorogenic substrate incubated for 60 mins by FRET assay
[4] = Cytotoxicity against African green monkey Vero E6 cells assessed as reduction in cell viability incubated for 26 hrs by celltiter 96 aqueous non-radioactive cell proliferation assay; format: toxicity, cell-based, Vero C1008; conditions: chlorocebus sabaeus
Summary of the method: (§2)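 Cytotoxicity measured in Vero E6 cells run in parallel with the antiviral assay, n = 3 biological replicates, SD reported.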

SARS-CoV-2 [5] = experiment: Potency index, ratio of remdesivir EC50 to test compound EC50 for Antiviral activity against SARS-CoV-2 infected in Vero E6 cells assessed as inhibition of viral replication incubated for 25 to 26 hrs by EliSpot reader based analysis; format: functional, Severe acute respiratory syndrome coronavirus 2; summary of the method: as §1
[6] = Microsomal stability in human liver microsomes assessed as intrinsic clearance at 1 uM preincubated for 10 mins followed by NADPH addition and measured upto 60 mins by LC-MS/MS analysis; format: ADME, Microsome; conditions: time < 70 min, read-out: CLH
[7] = Half life in Sprague-Dawley rat at 2 mg/kg, iv measured upto 24 hrs by LC-MS/MS analysis; format: ADME, organism-based; conditions: in vivo
Summary of the method: (§3)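 Single-dose pharmacokinetics in Sprague–Dawley rats: 2 mg/kg given i.v. or 10 mg/kg given orally, in separate arms. Plasma parameters were derived for each route. Oral bioavailability (F) was obtained from the two arms. Values are mean ± SD, n = 3.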

[8] = Tmax in Sprague-Dawley rat at 2 mg/kg, iv measured upto 24 hrs by LC-MS/MS analysis; format: ADME, organism-based; conditions: in vivo; summary of the method: as §3
[9] = Cmax in Sprague-Dawley rat at 2 mg/kg, iv measured upto 24 hrs by LC-MS/MS analysis; format: ADME, organism-based; parameters: dose 2 mg/kg, time < 24 hrs, route iv; conditions: in vivo; summary of the method: as §3
[10] = C0 in Sprague-Dawley rat at 2 mg/kg, iv measured upto 24 hrs by LC-MS/MS analysis; format: ADME, organism-based; conditions: in vivo; summary of the method: as §3
[11] = AUC (0 to t) in Sprague-Dawley rat at 2 mg/kg, iv measured upto 24 hrs by LC-MS/MS analysis; format: ADME, organism-based; parameters: dose 2 mg/kg, time < 24 hrs, route iv; conditions: in vivo
[12] = AUC (0 to infinity) in Sprague-Dawley rat at 2 mg/kg, iv measured upto 24 hrs by LC-MS/MS analysis; format: ADME, organism-based; parameters: dose 2 mg/kg, time < 24 hrs, route iv; conditions: in vivo
[13] = Half life in Sprague-Dawley rat at 10 mg/kg, po measured upto 24 hrs by LC-MS/MS analysis; format: ADME, organism-based; conditions: in vivo; summary of the method: as §3
[14] = MRT (0 to infinity) in Sprague-Dawley rat at 2 mg/kg, iv measured upto 24 hrs by LC-MS/MS analysis; format: ADME, organism-based; conditions: in vivo; summary of the method: as §3
[15] = Clearance in Sprague-Dawley rat at 2 mg/kg, iv measured upto 24 hrs by LC-MS/MS analysis; format: ADME, organism-based; conditions: in vivo; summary of the method: as §3
[16] = Tmax in Sprague-Dawley rat at 10 mg/kg, po measured upto 24 hrs by LC-MS/MS analysis; format: ADME, organism-based; conditions: in vivo; summary of the method: as §3
[17] = Cmax in Sprague-Dawley rat at 10 mg/kg, po measured upto 24 hrs by LC-MS/MS analysis; format: ADME, organism-based; parameters: time < 24 hrs, dose 10 mg/kg, route po; conditions: in vivo; summary of the method: as §3
[18] = AUC (0 to t) in Sprague-Dawley rat at 10 mg/kg, po measured upto 24 hrs by LC-MS/MS analysis; format: ADME, organism-based; parameters: dose 10 mg/kg, time < 24 hrs, route po; conditions: in vivo; summary of the method: as §3
[19] = AUC (0 to infinity) in Sprague-Dawley rat at 10 mg/kg, po measured upto 24 hrs by LC-MS/MS analysis; format: ADME, organism-based; parameters: dose 10 mg/kg, time < 24 hrs, route po; conditions: in vivo; summary of the method: as §3
[20] = MRT (0 to infinity) in Sprague-Dawley rat at 10 mg/kg, po measured upto 24 hrs by LC-MS/MS analysis; format: ADME, organism-based; conditions: in vivo; summary of the method: as §3
[21] = Oral bioavailability in Sprague-Dawley rat at 10 mg/kg measured upto 24 hrs by LC-MS/MS analysis; format: ADME, organism-based; conditions: in vivo; summary of the method: as §3
[22] = Kinetic solubility of the compound at pH 7.3; format: physicochemical; conditions: buffer, read-out: Kinetic_solubility
Summary of the method: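 Kinetic solubility measured in phosphate buffer at pH 7.3.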

[23] = Cytotoxicity against African green monkey Vero E6 cells assessed as reduction in cell viability; format: toxicity, cell-based; conditions: chlorocebus sabaeus; summary of the method: as §2

Chain of Procathepsin L (P07711 whole entry): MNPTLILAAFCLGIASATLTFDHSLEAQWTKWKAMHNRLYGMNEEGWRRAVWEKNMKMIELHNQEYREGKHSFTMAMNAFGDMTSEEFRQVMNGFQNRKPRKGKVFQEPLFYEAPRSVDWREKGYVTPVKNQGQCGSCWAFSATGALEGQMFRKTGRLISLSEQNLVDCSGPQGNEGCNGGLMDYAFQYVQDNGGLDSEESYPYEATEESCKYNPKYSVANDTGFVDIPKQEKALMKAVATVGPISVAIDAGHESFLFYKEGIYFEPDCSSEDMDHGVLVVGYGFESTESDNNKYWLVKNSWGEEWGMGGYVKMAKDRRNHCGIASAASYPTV

## O=C(NCc1ccco1)C1CN(C(=O)c2cc(=O)[nH]c(=O)[nH]2)CCN1c1ccc(Cl)c(Cl)c1 (racemic)
[1]
  IC50: 0.79 nM

## O=C(NCc1ccco1)C1CN(C(=O)c2cc(=O)[nH]c(=O)[nH]2)CCN1Cc1ccc(Cl)cc1Cl (stereo unspecified)
[1]
  IC50: 0.59 nM

## CC(C)C[C@H](NC(=O)OCc1ccccc1)C(=O)N[C@@H](C[C@@H]1CCNC1=O)C(O)S(=O)(=O)O (stereo partly specified)
Cathepsin F
  IC50: 74 nM
SARS-CoV-2 [2]
  IC50: 200 nM

## O=C(NCc1ccco1)[C@@H]1CN(C(=O)c2cc(=O)[nH]c(=O)[nH]2)CCN1Cc1ccc(Cl)cc1Cl
[1]
  IC50: 0.48 nM
[3]
  IC50: 1650 nM

## CCC(CC)COC(=O)[C@H](C)N[P@](=O)(OC[C@H]1O[C@@](C#N)(c2ccc3c(N)ncnn23)[C@H](O)[C@@H]1O)Oc1ccccc1
SARS-CoV-2 [2]
  IC50: 2800 nM

## O=C(NCc1cccs1)[C@@H]1CN(C(=O)c2cncc3ccccc23)CCN1c1ccc(Cl)c(Cl)c1
Caspase-3
  IC50: 50000 nM
[1]
  IC50: 0.44 nM
Procathepsin L
  IC50: 50000 nM
Cathepsin F
  IC50: 50000 nM
Cathepsin K
  IC50: 50000 nM
Cathepsin B
  IC50: 50000 nM
SARS-CoV-2 [2]
  IC50: 1000 nM
[4]
  CC50 at 26 h: > 100000 nM
SARS-CoV-2 [5]
  Ratio: 2.8

## O=C(NCc1cccs1)[C@@H]1CN(C(=O)c2cccnc2)CCN1c1ccc(Cl)c(Cl)c1
Caspase-3
  IC50: 50000 nM
[1]
  IC50: 0.4 nM
Procathepsin L
  IC50: 50000 nM
Cathepsin F
  IC50: 50000 nM
Cathepsin K
  IC50: 50000 nM
Cathepsin B
  IC50: 50000 nM
SARS-CoV-2 [2]
  IC50: 1100 nM
[4]
  CC50 at 26 h: > 100000 nM
[3]
  IC50: 4610 nM
[6]
  CLint scaled at 1 µM: 994 mL/min/kg
[7]
  half-life: 21.6 min
[8]
  Tmax: 4.8 min
[9]
  Cmax: 1310 ng/mL
[10]
  C0 at 24 h: 1760 ng/mL
[11]
  AUC(0-t) at 24 h: 627 ng·h/mL
[12]
  AUC: 637 ng·h/mL
[13]
  half-life: 104 min
[14]
  MRT inf: 24 min
[15]
  clearance: 52.3 mL/min/kg
[16]
  Tmax: 30 min
[17]
  Cmax: 74.6 ng/mL
[18]
  AUC(0-t) at 24 h: 235 ng·h/mL
[19]
  AUC: 230 ng·h/mL
[20]
  MRT inf: 147 min
[21]
  F: 72%
[22]
  solubility kinetic: 4.1 µg/mL (≈ 8.62 µM)

## O=C(c1cc(=O)[nH]c(=O)[nH]1)N1CCN(c2ccc(Cl)c(Cl)c2)CC1
SARS-CoV-2 [2]
  IC50: > 50000 nM
[4]
  CC50 at 26 h: > 100000 nM

## O=C(NCc1cccs1)C1CN(C(=O)c2cc(=O)[nH]c(=O)[nH]2)CCN1c1ccc(Cl)c(Cl)c1 (racemic)
[1]
  IC50: 0.61 nM

## O=C(NCc1ccco1)[C@@H]1CN(C(=O)c2cc(=O)[nH]c(=O)[nH]2)CCN1c1ccc(Cl)c(Cl)c1
[1]
  IC50: 0.35 nM
SARS-CoV-2 [2]
  IC50: > 50000 nM
[4]
  CC50 at 26 h: > 100000 nM
[3]
  IC50: 1000 nM

## O=C(NCc1ccco1)[C@H]1CN(C(=O)c2cc(=O)[nH]c(=O)[nH]2)CCN1c1ccc(Cl)c(Cl)c1
[1]
  IC50: 2.98 nM

## O=C(NCc1cccs1)[C@@H]1CN(C(=O)c2cc(=O)[nH]c(=O)[nH]2)CCN1Cc1ccc(Cl)cc1Cl
[1]
  IC50: 0.44 nM
SARS-CoV-2 [2]
  IC50: > 50000 nM
[4]
  CC50 at 26 h: > 100000 nM
[3]
  IC50: 1290 nM

## O=c1[nH]cc(-c2cc(-c3cc(Cl)cc(OCc4ccccc4Cl)c3)c(=O)n(-c3cccnc3)c2)c(=O)[nH]1
[23]
  CC50: 1700 nM

## O=C(NCc1cccs1)[C@@H]1CN(C(=O)c2cc(=O)[nH]c(=O)[nH]2)CCN1c1ccc(Cl)c(Cl)c1 (racemic)
[1]
  IC50: 0.4 nM
SARS-CoV-2 [2]
  IC50: > 50000 nM
[4]
  CC50 at 26 h: > 100000 nM
[3]
  IC50: 1090 nM

## Cn1cnc(Cn2c(=O)[nH]/c(=N\c3cc4cn(C)nc4cc3Cl)n(Cc3cc(F)c(F)cc3F)c2=O)n1
SARS-CoV-2 [2]
  IC50: 370 nM
[4]
  CC50 at 26 h: > 100000 nM
